Laboratory results taken from ChEMBL document CHEMBL4130501 (Eur J Med Chem, 2017).
Active and inactive are the calls of the source. The rule behind the calls is not given here.

Assays:
Cholinesterase [1] = biological target: T1, Cholinesterase (Homo sapiens, UniProt P06276); assay: Inhibition of BuChE (unknown origin) at 500 nM pre-incubated for 20 mins before S-Butyrylthiocholine iodide substrate addition by Ellman reagent based spectrophotometry
Procedure, shortened: (§1)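 Cholinesterase inhibition was tested with the compound at 500 nM and reported as percent inhibition, mean ± SEM.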

[2] = biological target: Amyloid-beta precursor protein (Homo sapiens) (UniProt P05067); assay: Inhibition of self-induced amyloid beta (1 to 42) (unknown origin) aggregation at 10 uM after 24 hrs by thioflavin T-based fluorometric assay relative to control
Procedure, shortened: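 Self-mediated Aβ1-42 aggregation was followed by thioflavin-T fluorescence with 10 µM inhibitor present. Percent inhibition was reported as mean ± SEM.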

[3] = Metal chelating activity against Cupric ions assessed as induction of isosbestic shift of maximum absorption upon addition of CuCl2 at 10 uM incubated for 30 mins UV-Vis spectrophotometry
HT-22 [4] = assay: Neuroprotective activity against glutamate-induced cytotoxicity in mouse HT22 cells assessed as increase cell viability at 30 uM pre-incubated for 30 mins before glutamate stimulation for 24 hrs by MTT assay; format: functional, cell-based
Procedure, shortened: (§2)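 HT22 cells were pretreated for 30 min with compounds at 3, 10 or 30 µM, then exposed to […] glutamate for 24 h. Viability was read by MTT (n = 3) and compared against the glutamate-only group and the control.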

[5] = Permeability at 100 ug/ml incubated for 10 hrs by PAMPA method; format: ADME; settings: read-out: Peff
Procedure, shortened: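 Passive BBB permeation was measured by PAMPA-BBB through an artificial lipid membrane, with Pe given in 10^-6 cm s^-1. Classification: Pe > 4.7 is CNS+, 4.7 to 1.8 is uncertain, and Pe < 1.8 is CNS−.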

[6] = Antioxidant activity assessed as DPPH radical scavenging activity incubated for 60 mins under dark condition by spectrophotometry; format: functional
Procedure, shortened: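 DPPH radical scavenging was measured, and the IC50 was taken as the compound concentration giving 50% scavenging.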

HT-22 [7] = assay: Cytotoxicity in mouse HT22 cells assessed as reduction in cell viability at 30 to 100 uM incubated for 24 hrs by MTT assay; format: cell-based; settings: ht-22, 24 h
Procedure, shortened: (§3)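 Mouse HT22 cells were exposed to compounds at 30, 50 and 100 µM for 24 h. Viability was read by colorimetric MTT assay and compared with untreated control cells (n = 3).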

[8] = Inhibition of AChE (unknown origin) at 500 nM pre-incubated for 20 mins before acetylthiocholine iodide substrate addition by Ellman reagent based spectrophotometry; settings: Homo sapiens; procedure, shortened: as §1
Cholinesterase [9] = biological target: T1, Cholinesterase; assay: Inhibition of BuChE (unknown origin) pre-incubated for 20 mins before S-Butyrylthiocholine iodide substrate addition by Ellman reagent based spectrophotometry
HT-22 [10] = assay: Neuroprotective activity against glutamate-induced cytotoxicity in mouse HT22 cells assessed as increase cell viability at 3 to 30 uM pre-incubated for 30 mins before glutamate stimulation for 24 hrs by MTT assay; format: functional, cell-based; procedure, shortened: as §2
HT-22 [11] = assay: Neuroprotective activity against glutamate-induced cytotoxicity in mouse HT22 cells assessed as increase cell viability at 10 uM pre-incubated for 30 mins before glutamate stimulation for 24 hrs by MTT assay; format: functional, cell-based; procedure, shortened: as §2
HT-22 [12] = assay: Cytotoxicity in mouse HT22 cells assessed as reduction in cell viability at 30 uM incubated for 24 hrs by MTT assay; format: cell-based; settings: ht-22, 24 h; procedure, shortened: as §3
HT-22 [13] = assay: Cytotoxicity in mouse HT22 cells assessed as reduction in cell viability at 100 uM incubated for 24 hrs by MTT assay; format: cell-based; settings: ht-22, 24 h; procedure, shortened: as §3

T1 sequence (P06276 whole entry): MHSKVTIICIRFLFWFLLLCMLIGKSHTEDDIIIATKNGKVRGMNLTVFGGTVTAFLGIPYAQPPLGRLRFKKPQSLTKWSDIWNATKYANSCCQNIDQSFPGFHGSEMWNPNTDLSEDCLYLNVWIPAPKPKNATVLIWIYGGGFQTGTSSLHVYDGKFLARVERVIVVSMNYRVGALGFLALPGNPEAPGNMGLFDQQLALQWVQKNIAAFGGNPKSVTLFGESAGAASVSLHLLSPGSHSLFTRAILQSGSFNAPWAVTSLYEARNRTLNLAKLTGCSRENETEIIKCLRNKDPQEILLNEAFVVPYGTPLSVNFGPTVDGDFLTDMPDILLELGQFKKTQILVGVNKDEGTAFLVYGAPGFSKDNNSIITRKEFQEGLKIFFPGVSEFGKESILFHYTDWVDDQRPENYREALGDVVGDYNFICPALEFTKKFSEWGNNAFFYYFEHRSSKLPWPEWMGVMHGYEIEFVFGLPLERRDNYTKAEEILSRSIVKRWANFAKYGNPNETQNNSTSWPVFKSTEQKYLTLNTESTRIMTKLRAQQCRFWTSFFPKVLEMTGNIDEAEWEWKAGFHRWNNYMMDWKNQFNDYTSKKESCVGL
Sequence of Amyloid-beta precursor protein (Homo sapiens) (P05067 whole entry): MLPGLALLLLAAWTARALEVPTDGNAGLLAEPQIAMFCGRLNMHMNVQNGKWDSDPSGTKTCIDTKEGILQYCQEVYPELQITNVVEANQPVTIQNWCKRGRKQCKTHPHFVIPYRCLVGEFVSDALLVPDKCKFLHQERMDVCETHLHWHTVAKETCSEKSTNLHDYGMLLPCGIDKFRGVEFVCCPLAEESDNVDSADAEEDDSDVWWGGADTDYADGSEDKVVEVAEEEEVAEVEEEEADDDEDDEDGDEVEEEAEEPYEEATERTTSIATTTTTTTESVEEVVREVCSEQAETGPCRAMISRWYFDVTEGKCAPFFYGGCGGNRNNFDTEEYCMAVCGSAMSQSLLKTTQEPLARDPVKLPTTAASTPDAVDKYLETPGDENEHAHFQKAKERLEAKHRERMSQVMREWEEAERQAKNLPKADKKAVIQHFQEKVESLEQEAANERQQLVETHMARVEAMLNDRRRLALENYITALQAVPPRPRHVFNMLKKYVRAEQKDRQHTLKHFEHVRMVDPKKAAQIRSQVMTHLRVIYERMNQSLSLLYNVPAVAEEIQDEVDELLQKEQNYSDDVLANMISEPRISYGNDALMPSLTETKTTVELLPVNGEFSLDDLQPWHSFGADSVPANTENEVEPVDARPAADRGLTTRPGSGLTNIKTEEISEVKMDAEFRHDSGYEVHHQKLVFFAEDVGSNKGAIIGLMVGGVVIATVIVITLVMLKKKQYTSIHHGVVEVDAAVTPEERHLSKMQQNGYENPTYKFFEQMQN

SMILES | inhibition (Cholinesterase [1]) [%] | inhibition [2] [%] | Activity [3] | Activity (HT-22 [4]) | Papp at 10 h, 100 ug/ml [5] [×10⁻⁶ cm/s] | IC50 [6] [µM] | Activity (HT-22 [7]) | inhibition [8] [%] | IC50 (Cholinesterase [9]) [µM] | Activity (HT-22 [10]) | Activity (HT-22 [11]) | Activity (HT-22 [12]) | Activity (HT-22 [13])
CCN(C)C(=O)Oc1cccc(CNC(=O)c2cc(O)c(O)c(O)c2)c1 | 2.39 | 51.8 | Active | Active | 4.86 | 12.9 | Non-Toxic | 5.53 |  |  |  |  | 
CCN(C)C(=O)Oc1cccc(NC(=O)c2cc(=O)c3ccccc3o2)c1 | 53.8 | 63.8 |  |  |  | > 100 | Toxic | 9.03 | 0.507 | inactive |  |  | 
CCN(C)C(=O)Oc1cccc(CCNC(=O)c2cc(=O)c3ccccc3o2)c1 | 49.1 | 67.4 |  |  |  | > 100 | Toxic | 22.1 | 0.511 | inactive |  |  | 
CCN(C)C(=O)Oc1cccc(NC(=O)CCCCC2CCSS2)c1 (stereo unspecified) | 77.4 | 46.3 | Active | inactive | 10.3 | 4.53 | Non-Toxic | 0.51 | 0.356 |  |  |  | 
CCN(C)C(=O)Oc1cccc(CNC(=O)CCCCC2CCSS2)c1 (stereo unspecified) | 77.3 | 51.8 | Active | inactive | 27.8 | 4.3 | Non-Toxic | 3.66 | 0.378 |  |  |  | 
CCN(C)C(=O)Oc1cccc(CNC(=O)c2cc(=O)c3ccccc3o2)c1 | 37.1 | 55.2 |  |  |  | > 100 |  | 12.7 | 0.65 |  | Active | Toxic | 
Cc1c(C)c2c(c(C)c1O)CCC(C)(C(=O)O)O2 (stereo unspecified) [TROLOX] |  |  |  |  |  | 23.5 |  |  |  |  |  |  | 
CCN(C)C(=O)Oc1cccc(NC(=O)c2cc(O)c(O)c(O)c2)c1 | 7.98 | 47.3 | Active |  | 3.08 | 10.6 |  | 23.6 |  |  | Active |  | Toxic
CCN(C)C(=O)Oc1cccc([C@H](C)N(C)C)c1 [RIVASTIGMINE] | 30.1 |  |  |  | 16.3 |  |  | 1.92 |  |  |  |  | 
CCN(C)C(=O)Oc1cccc(CCNC(=O)c2cc(O)c(O)c(O)c2)c1 | 58.8 | 27.1 | Active |  | 5.14 | 11.7 |  | 3.48 | 0.452 | inactive |  |  | Toxic
CCN(C)C(=O)Oc1cccc(CCNC(=O)CCCCC2CCSS2)c1 (stereo unspecified) | 76.7 | 49.8 |  | inactive | 12.1 | 4.88 | Non-Toxic | -1.48 | 0.34 |  |  |  | 
